Source: paper PMC11100303 (RSC Advances, 2024)

Key:
[1] = Thermogravimetric analysis; assay type: physicochemical; details: TGA, 30 to 350 °C at 10 °C min^−1, nitrogen
In short: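 Samples of 2–5 mg weighed into platinum pans and heated from 30 to 350 °C at 10 °C min−1 under nitrogen purge at 25 mL min−1. T5% taken as the temperature at 5% loss of total sample mass.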

[2] = system: Human endocervical epithelial cell line (A2EN); assay: Crystal violet staining for cervical cell morphology; assay type: cell-based; details: 24 h treatment, even at 100 mM
[3] = pH of compound dissolved in water; assay type: physicochemical; details: mean ± S.D., n = 3
[4] = system: Human endocervical epithelial cell line (A2EN); assay: MTT assay for cervical cell proliferation / viability; assay type: cell-based; details: 24 h treatment, even at high concentrations of 50 mM

Row | SMILES | T5% (onset temperature at 5% mass loss) [1] | Morphological changes of cervical epithelial cells [2] | pH [3] | Effect on cervical epithelial cell viability [4]
1 | C[N+](C)(C)CCO.O=C([O-])[C@H](O)Cc1ccccc1 [Chol : D-PLA (1 : 1)] | 94.3 °C | no morphological changes were observed | 9.02 ± 1.7 | did not significantly reduce cervical epithelial cell viability
2 | O=C(O)C(O)Cc1ccccc1 [D-PLA, 2-hydroxy-3-phenylpropanoic acid] | – | – | 2.9 ± 1.2 | –
3 | O=C(O)C(O)Cc1ccccc1 [L-PLA, 2-hydroxy-3-phenylpropanoic acid] | 156.07 °C | – | 3.2 ± 1.6 | –
4 | C[N+](C)(C)C[C@H](O)CC(=O)[O-] [carnitine, L-Carnitine] | 189.9 °C | – | – | –
